These results are taken from the RNAGym collection of RNA variant scans (doi:10.1126/science.aae0568).

This sample holds only a part of the variants without activity.

B1: tRNA (parent)
chain: GUUCCGUUGGCGUAAUGGUAACGCGUCUCCCUCCUAAGGAGAAGACUGCGGGUUCGAGUCCCGUACGGAACG

The variants in this data set derive from B1. The data set can be described thus: yeast fitness relative to wild type (ratio to wild type); higher = fitter; tRNA-Arg(CCU), competitive growth, 37 C, YPD. The method, boiled down:
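A pool of Saccharomyces cerevisiae strains, each with a tRNA-Arg(CCU) gene variant at the native genomic locus, was competed in YPD at 37°C for 24 hours across six parallel replicates. The variants had been chemically synthesised at a 3% per-site mutation rate over 69 sites, and gene amplicons before and after competition were read by 100-nucleotide paired-end sequencing. Darwinian fitness relative to wild type rested on changes in genotype frequencies. Genotypes required ≥ 100 starting reads, and estimates < 0.5 were set to 0.5.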
As for GUUCCGUUGGCGUAAUGGUAACGCGCCUCCCUCCUAAGGAGAAGACUGCGGGUUCGAGUCCCGUUCGGAACG [U26C A65U], the yeast fitness was found to be 0.896.

Consider GUUCCGUUGGCGUAAUGGUAACGCGCCUCCCUCCUAAGGAGAAGACUGCGGGUUCGAGUCCCGUGCGGAACG [U26C A65G], for which the yeast fitness came to 0.932.

Turning to GUUCCGUUGGCGUAAUGGUAACGCGCCUCCCUCCUAAGGAGAAGACUGCGGGUUCGAGUCCCGUCCGGAACG [U26C A65C], the yeast fitness is 0.819.

Consider GUUCCGUUGGCGUAAUGGUAACGCGCCUCCCUCCUAAGGAGAAGACUGCGGGUUAGAGUCCCGUACGGAACG [U26C C55A], for which the yeast fitness was found to be 0.65.

As for GUUCCGUUGGCGUAAUGGUAACGCGCCUCCCUCCUAAGGAGAAGACUGCGGGUUGGAGUCCCGUACGGAACG [U26C C55G], the yeast fitness amounted to 0.59.

Turning to GUUCCGUUGGCGUAAUGGUAACGCGCCUCCCUCCUAAGCAGAAGACUGCGGGUUAGAGUGCCGUACGGAACG [U26C G39C C55A C60G], the yeast fitness is not above 0.5.

Consider GUUCCGUUGGCGUAAUGGUAACGCGCCUCUCUCCUAAGGAGAAGACAGCGGGUUCGAGUCCCGUACUGAACG [U26C C30U U47A G67U], for which the yeast fitness was not above 0.5.

As to GUUCCGUUGGCGUAAUGGUAACGCGCCUCCGUCCUAAGGAGACGACUGCGGGUUCGAGUCCCGUACGGAACG [U26C C31G A43C], the yeast fitness was found to be 0.78.

Turning to GUUCCGUUGGCGUAAUGGUAACGCGCCUCCCUCCUAAGGAGAAGACUGCGGGUUCGAGUCCUGUACAGAACG [U26C C62U G67A], the yeast fitness turned out to be 0.542.

In the case of GUUCCGUUGGCGUAAUGGUAACGCGCUUCCCUCCUAAGGAGAAGACUGCGGGUUCGAGUCCCGUACCGAACG [U26C C27U G67C], the yeast fitness was found to be 0.713.

In the case of GUUCCGUUGGCGUAAUGGUAACGCGCCUCCCUCCUAAGGAGAAGAAUGCGGGUUCGAGUCUCGUACAGAACG [U26C C46A C61U G67A], the yeast fitness was not above 0.5.

For the variant GUUCCGUUGGCGUAAUGGUAACGCGCGUCCCUCUUAUGGAGAGGGCUGCGGGUUCGAGUCCCGUACGGAACG [U26C C27G C34U A37U A43G A45G], the yeast fitness is not above 0.5.

Regarding GUUCCGUUGGCGUAAUGGUAACGCGCCUCCCUCCUAAGGAGAAGACUGCGGGUUCGAGUCCCGUACGGACCG [U26C A70C], the yeast fitness turned out to be 0.797.

Turning to GUUCCGUUGGCGUAAUGGUAACGCGCCUCCCUCCUAAGGAGAAGACUGCGGGUUCGAGUCCCGUACGGAUCG [U26C A70U], the yeast fitness was 0.926.

GUUCCGUUGGCGUAAUGGUAACGCGCCUGCCUCCUAAGGAGAAGACUGUGGGUUCGAGUCCCGUACGGAACG [U26C C29G C49U]: the yeast fitness was not above 0.5.

Turning to GUUCCGUUGGCGUAAUGGUAACGCGCCUCCUUCCUAAGGAGAAGAAUCCGGGUUCGUGUCCCGUACGGAACG [U26C C31U C46A G48C A57U], the yeast fitness is 0.649.

On to GUUCCGUUGGCGUAAUGGUAACGCGCCUCCCUCCUAAGGAGAAGAGUGCGGGUUCGAGUCCGGCACUGAACG [U26C C46G C62G U64C G67U], for which the yeast fitness is not above 0.5.

With GUUCCGUUGGCGUAAUGGUAACGCGCCUCCCUCCUAAGGAGAUGACUCCGGGUUCGAGUGCCGUACGGAACG [U26C A43U G48C C60G], the yeast fitness is not above 0.5.

On to GUUCCGUUGGCGUAAUGGUAACGCGCCUGCCUCCUAAGGAGAAGACUGCGGGUUCGAGUCCCGUACGCAACG [U26C C29G G68C], for which the yeast fitness was determined as 0.558.

As to GUUCCGUUGGCGUAAUGGUAACGCGCCUGCCUCCCAAGGAGAAGACUGCGGGUUCGAGUCCCGUACGGAACG [U26C C29G U35C], the yeast fitness was not above 0.5.

GUUCCGUUGGCGUAAUGGUAACGCGCUUCCCUCCUGAGGAGAAGACUGCGGGUUCGAGUCCCGUACGGAACG [U26C C27U A36G]: the yeast fitness is 0.72.

In the case of GUUCCGUUGGCGUAAUGGUAACGCGCCUCCCUCCUAAGAAGAAGACUGCGGGUUCGAGCCCCGUACGGAACG [U26C G39A U59C], the yeast fitness came to 0.604.

As for GUUCCGUUGGCGUAAUGGUAACGCGCCUCCCUCCUAAGGAGAAGACUGCGGGUUCGAGUCUCGAACGGAACG [U26C C61U U64A], the yeast fitness worked out at 0.526.

On to GUUCCGUUGGCGUAAUGGUAACGCGCCUCCCUCCUAAGGAGAAGAAGGCAGGUUCGAGUCCCGUACGGUACG [U26C C46A U47G G50A A69U], for which the yeast fitness is not above 0.5.

Take GUUCCGUUGGCGUAAUGGUAACGCGCCUGCCUCCUAAGGAGAAGACUGCGGGUUCGAGUCCCGUACGGUACG [U26C C29G A69U]: the yeast fitness came out at 0.572.

For GUUCCGUUGGCGUAAUGGUAACGCGCCUCGCUCCUAAGGAGAAGACUGCGGGUUCGAGUCCCGCACGGAACG [U26C C30G U64C], the yeast fitness amounted to 0.703.

Regarding GUUCCGUUGGCGUAAUGGUAACGCGCCUCGCUCCUAAGGAAAAGACUGCGGGUUCAAGUGCUGUACGAAACG [U26C C30G G41A G56A C60G C62U G68A], the yeast fitness is not above 0.5.

With GUUCCGUUGGCGUAAUGGUAACGCGCCUCCCUCCUAAGGAGAAGACUGCGGGUUCGAGUCCCGUAUGGAACG [U26C C66U], the yeast fitness was 0.823.

In the case of GUUCCGUUGGCGUAAUGGUAACGCGCCUCCCUCCUAAGGAGAAGACUGCGGGUUCGAGUCCCGUAGGGAACG [U26C C66G], the yeast fitness stood at 0.674.

Regarding GUUCCGUUGGCGUAAUGGUAACGCGCCUCCCUCCUAAGGAGAAGACUGCGGGUUCGAGUCCCGUAGGCAACG [U26C C66G G68C], the yeast fitness was not above 0.5.

As to GUUCCGUUGGCGUAAUGGUAACGCGCCUGCCUCCUAAGGAGAAGACUGCGGGUUCGAGUCCCGUACGGAACG [U26C C29G], the yeast fitness came to 0.735.

Take GUUCCGUUGGCGUAAUGGUAACGCGCCUACCUCCUAAGGAGAAGACUGCGGGUUCGAGUCCCGUACGGAACG [U26C C29A]: the yeast fitness was found to be 0.664.

Consider GUUCCGUUGGCGUAAUGGUAACGCGCCUUCCUCCUAAGGAGAAGACUGCGGGUUCGAGUCCCGUACGGAACG [U26C C29U], for which the yeast fitness was 0.869.

With GUUCCGUUGGCGUAAUGGUAACGCGCGUCCCUCCUAAGGAGAAGACUGCGGGUUCGAGUCCCGUACGCAACG [U26C C27G G68C], the yeast fitness is not above 0.5.

As to GUUCCGUUGGCGUAAUGGUAACGCGCCUCCAUCCUAACGAGAAGACUGCGGGUUCGAGUCCCGUACGGAACG [U26C C31A G38C], the yeast fitness was found to be 0.529.

As for GUUCCGUUGGCGUAAUGGUAACGCGCCUCCCUGCUAAGGAGAAGACUGCGGGUCCGAGUCCCGUACGGAACG [U26C C33G U54C], the yeast fitness is not above 0.5.

On to GUUCCGUUGGCGUAAUGGUAACGCGCCUCCCUCCUAAGAAGAAGACUGCGGGUUCGAGUCCCGUACGGAACG [U26C G39A], for which the yeast fitness is 0.698.
